Screens deposited in PubChem BioAssay by several laboratories.
An excerpt weighted towards active compounds, which were near 1.8% of everything screened.
HKDC1 inhibitor = inhibitors of human hexokinase HKDC1 | recombinant HKDC1, G6PDH/diaphorase resazurin coupled fluorescence | inhibition, % at 20 µM | 340,000 tested, 0.16% active;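 active = inhibition above about 35% when tested at 20 µM, limit read from the data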
Target sequence (Q2TB90 whole entry, looked up): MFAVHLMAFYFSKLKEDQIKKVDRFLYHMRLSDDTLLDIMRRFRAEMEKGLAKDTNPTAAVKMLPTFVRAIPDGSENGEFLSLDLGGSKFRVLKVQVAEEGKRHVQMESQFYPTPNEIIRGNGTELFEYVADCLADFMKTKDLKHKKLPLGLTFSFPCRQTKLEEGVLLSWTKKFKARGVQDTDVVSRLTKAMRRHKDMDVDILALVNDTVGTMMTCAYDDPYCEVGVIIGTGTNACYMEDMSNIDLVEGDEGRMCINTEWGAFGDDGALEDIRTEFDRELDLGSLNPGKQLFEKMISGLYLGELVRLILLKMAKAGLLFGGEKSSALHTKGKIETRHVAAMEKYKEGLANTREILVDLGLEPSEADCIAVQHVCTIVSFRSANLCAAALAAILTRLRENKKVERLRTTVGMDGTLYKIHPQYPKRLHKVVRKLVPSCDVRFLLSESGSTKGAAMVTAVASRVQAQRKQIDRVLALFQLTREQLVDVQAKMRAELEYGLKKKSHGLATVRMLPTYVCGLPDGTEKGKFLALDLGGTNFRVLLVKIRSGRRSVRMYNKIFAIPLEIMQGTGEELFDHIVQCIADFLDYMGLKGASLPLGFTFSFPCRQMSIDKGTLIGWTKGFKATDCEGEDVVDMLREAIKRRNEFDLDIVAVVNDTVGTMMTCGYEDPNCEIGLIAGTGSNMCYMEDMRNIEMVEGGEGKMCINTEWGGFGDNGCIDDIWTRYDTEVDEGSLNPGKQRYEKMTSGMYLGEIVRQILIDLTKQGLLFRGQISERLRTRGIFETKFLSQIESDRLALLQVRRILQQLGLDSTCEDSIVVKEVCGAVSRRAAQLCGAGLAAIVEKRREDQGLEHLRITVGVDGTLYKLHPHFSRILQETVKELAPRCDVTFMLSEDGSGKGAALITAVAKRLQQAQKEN
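test system = in-house recombinant HK5 (HKDC1) enzyme | amount = HKDC1 at 5 µg/mL | control set = DMSO-enzyme wells negative, buffer-substituted wells positive | compound = one dose of 20 µM, 1% DMSO | schedule = reaction time 90 min, room temperature, protected from light | technique = resorufin fluorescence at 613 nm | reagent = glucose with 1 mM ATP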
ATG4B inh = blocks human ATG4B protease cleavage of LC3 substrate; ATG4B cleavage of LC3-PLA2, NBD-HPC fluorescence, 1 h; inhibition, % at 8.33 µM; 340,000 tested, 0.51% active; in the data active = inhibition above about 40%
HDAC3 inh = human HDAC3 inhibition. O15379. recombinant HDAC3, fluorogenic peptide/trypsin coupled, fluorescence. inhibition, % at 8.3 µM. 320,000 tested, 0.15% active. AID 2718; in the data active = inhibition above about 26%, passing the limit was not always enough; inconclusive = no clear call, values can overlap the other calls
Bfl-1 A1 inh = inhibitors of the anti-apoptotic protein A1, read as caspase activation; MEF A1-2A-BIM cells, Caspase-Glo 3/7 luminescence, 3 h; percent of clofoctol response, vehicle zero; caspase activation, % (concentration not given with the values); 330,000 tested, 0.066% active; AID 2462;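 active = over half of replicate activation scores above 10%, or exactly half above 10 with the replicate mean above 10; inconclusive = replicate mean below 10 yet half the replicates above 10; inactive = over half of replicates below 10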
AI-2 QS modul = modulates the Vibrio harveyi AI-2 quorum sensing system. Vibrio harveyi JMH597 AI-2 luminescence/OD600 ratio, 9 h; stronger effect = lower value; strain lacks LuxN and CqsS sensors; 0 = neutral-control median. activity change, % at 7.5 µM. 300,000 tested, 0.4% active. AID 2094; in the data active = activity change below about -75%, passing the limit was not always enough; inconclusive = no clear call, values can overlap the other calls;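 also: luminescence divided by OD600 gain over 9 h not by final OD600 alone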
LANA-H2B inh = blocks KSHV LANA binding to histone H2A/H2B; inhibition, % (test concentration not listed); cell-free LANA-H2A/H2B peptide, fluorescence polarization; 320,000 tested, 0.6% active; AID 2629; Q9QR71; in the data active = inhibition mostly above about 10%, no sharp cut-off; inactive = mostly below about 6.7%
Large screens that a line does not name were inactive.

CCN(C(=O)CSc1nnc(C)n1-c1ccc(C)cc1)c1c(N)n(Cc2ccccc2)c(=O)[nH]c1=O	none (no result: HDAC3 inh, Bfl-1 A1 inh, AI-2 QS modul, LANA-H2B inh)
Cc1ccc(/C(N)=N/OC(=O)C(C)c2ccc([N+](=O)[O-])cc2)cc1 (stereo not given)	LANA-H2B inh 17
COC(=O)c1ccc(C(=O)OC)c(NC(=O)COC(=O)C2CC2C)c1 (stereo not given)	LANA-H2B inh 21
O=S(=O)(NC1CC2CCC1C2)c1ccc2c(c1)OCCO2 (stereo not given)	LANA-H2B inh 20
O=C(COc1ccc(F)cc1)OCCN1CCOCC1	LANA-H2B inh 34
CCOc1ccc(N2C(=O)C3ON(c4ccccc4)C(c4ccco4)C3C2=O)cc1 (stereo not given)	LANA-H2B inh 11
CC(C)(C)c1ccc(CNc2ccc([N+](=O)[O-])cn2)cc1	AI-2 QS modul -83
CCc1nn2c(=O)cc(COc3ccc(/C=C4\C(=N)N5N=C(CC(C)C)SC5=NC4=O)cc3)nc2s1	none
O=C1c2cccc3c(N4CCCCC4)ccc(c23)C(=O)N1c1ccccn1	LANA-H2B inh 32
CCCN(C(=O)C1CCCN(c2ncnc3c2nc2n3CCCCC2)C1)c1ccc(F)cc1 (stereo not given)	none
CC(=NNC(=O)c1ccncc1)c1ccc(Cl)cc1Cl	none (no result: HDAC3 inh, Bfl-1 A1 inh, AI-2 QS modul, LANA-H2B inh)
CCOc1ccc(N(CC(=O)NCCSCc2ccccc2)S(=O)(=O)c2ccccc2)cc1	none
CCCCc1cc(=O)oc2cc(C)cc(OCC(=O)N3C[C@H]4C[C@@H](C3)c3cccc(=O)n3C4)c12	none
N#Cc1ccc(NC(=O)Cn2cnc(S(=O)(=O)N3CCc4ccccc43)c2)cc1	none
CC1CCCCN1CCNC(=O)c1ccc2c(c1)N(Cc1cccc(Cl)c1)C(=O)c1ccccc1S2=O (stereo not given)	LANA-H2B inh 18
COc1ccc(C(Sc2ccccc2)c2ccccc2)cc1OC (stereo not given)	LANA-H2B inh 12
COc1ccc(-c2nnn(-c3cc(Cl)cc(Cl)c3)c2N)cc1	none
C=CCn1c(SCc2c(C)noc2C)nc2sc(C)c(C)c2c1=O	LANA-H2B inh 56
O=C1CC(=O)N(Cc2ccco2)C(=S)N1	ATG4B inh 46
O=C(NCc1ccc(F)cc1)C1CCN(S(=O)(=O)c2ccc3c(c2)OCCCO3)CC1	none
CCCn1c(N)c(C(=O)COc2ccc(Br)cc2F)c(=O)n(C)c1=O	none
C#CCNC(=O)C1=C[C@@H](c2ccc(C(F)(F)F)cc2)C[C@@H](OCCCCO)O1	none
O=CNc1ccccc1	LANA-H2B inh 96 (no result: AI-2 QS modul)
Cn1c(N)c(C(c2ccccc2)c2c(N)n(C)c(=O)n(C)c2=O)c(=O)n(C)c1=O	LANA-H2B inh 29
COC(=O)c1ccc(OC(=O)c2ccccn2)cc1	HDAC3 inh 46
COc1ccc(CNC(=O)CN2C(=O)c3ccc([N+](=O)[O-])cc3C2=O)cc1	LANA-H2B inh 23
O=C(NC(=S)Nc1ccc2c(c1)OCCO2)c1ccccc1F	LANA-H2B inh 13
CCN(c1ccc(OC)cc1)S(=O)(=O)N1CCCC(C(=O)NCc2cccc(C)c2)C1 (stereo not given)	none
CCO[C@H]1OC(C(=O)NCc2nc3ccccc3[nH]2)=C[C@@H](C2CCCCC2)[C@@H]1CCCO	LANA-H2B inh 18
O=C(NCCN1CCOCC1)c1cc(-c2ccc(F)cc2)on1	LANA-H2B inh 182
CC1(C)C(=O)Nc2ccccc2N1C(=O)COC(=O)c1cccnc1	none (no result: AI-2 QS modul)
COC(=O)c1ccc(NS(=O)(=O)NC(=O)c2cn(C)c3ccccc23)cc1	none
c1cncc(-c2nnc(-c3cccnc3)nn2)c1	none
O=C(Nc1ccccc1)c1ccccc1CCc1ccccc1	LANA-H2B inh 23
O=C(COc1ccccc1[N+](=O)[O-])Nc1ccc(NC(=O)c2cc3ccccc3o2)cc1	Bfl-1 A1 inh 7.5
O=C(OCCN1C(=O)c2ccccc2C1=O)c1ccc(S(=O)(=O)N2CCCCCC2)cc1	none
CC1=C(C)/C(=N\OS(=O)(=O)c2ccc(C)cc2)C=CC1=O	none (no result: AI-2 QS modul)
Cc1ccc(Nc2c(-c3ccco3)nc3nc(C)cc(C)n23)cc1	LANA-H2B inh 21
CCOC(=O)c1c(CSc2ccccc2)n(C)c2ccc(O)c(CN3CCOCC3)c12	LANA-H2B inh 18
O=C(Nc1cccc(S(=O)(=O)N2CCOCC2)c1)c1cc(=O)[nH]c2ccccc12	none (no result: AI-2 QS modul)
C(COC1CC2CC1C1C2CC2OC21)OC1CC2CC1C1C2CC2OC21 (stereo not given)	none (no result: HDAC3 inh, Bfl-1 A1 inh, AI-2 QS modul, LANA-H2B inh)
CCOC(=O)N1CCN(Cc2cc(Cl)c3cccnc3c2O)CC1	AI-2 QS modul -78
COc1ccc(N2CSC3=C(C#N)C(c4cc(OC)c(OC)cc4OC)CC(=O)N3C2)c(OC)c1 (stereo not given)	HDAC3 inh 38
CCC(C)(C)NC(=O)C(c1ccc(OC)cc1)N(C(=O)CCC(=O)Nc1cc(C)on1)c1ccc2c(c1)OCCO2 (stereo not given)	none
Oc1ccccc1N1CCN(C(=S)Nc2ccc(SC(F)F)cc2)CC1	LANA-H2B inh 23
Cc1ccccc1NC(=O)CCCSc1nc2ccccc2s1	none
Cc1ccc(-c2ccc(/C=C(\C#N)C(N)=S)n2C)cc1	LANA-H2B inh 26
Cc1cccc(C(=O)N/N=C/c2coc3ccccc3c2=O)c1	none
CC(C)Cn1cnc2c(SCc3ccccc3Cl)nc(N)nc21	none (no result: HDAC3 inh, Bfl-1 A1 inh, AI-2 QS modul, LANA-H2B inh)
COc1ccccc1NC(=O)c1ccc(NC(=O)COC(=O)c2cncc(Br)c2)cc1	none (no result: AI-2 QS modul)
O=C(COC(=O)c1cc(Cl)ccc1[N+](=O)[O-])Nc1cccc2ccccc12	none
COc1cccc(CNC(=O)CCC2CCCN(C(=O)c3cc(C4CC4)[nH]n3)C2)c1 (stereo not given)	none
CCOC(=O)c1cc(-c2ccccc2)sc1NC(=O)CSc1nnc(N)s1	LANA-H2B inh active
CCCN1C(=O)c2cccc3c(N4CCCCC4)ccc(c23)C1=O	none
CCC(C(=O)NC1CC1)n1nc(C)c2c(C)n(-c3ccccc3)nc2c1=O (stereo not given)	LANA-H2B inh 19
O=C(COc1ccc(/C=N/NC(=O)c2cc3ccccc3o2)cc1Br)Nc1ccccc1	Bfl-1 A1 inh 27
O=C(COc1coc(CN2CCN(c3ccc(F)cc3)CC2)cc1=O)NC1CCCCC1	none (no result: HDAC3 inh, Bfl-1 A1 inh, AI-2 QS modul, LANA-H2B inh)
CCSc1nnc(NC(=O)C2CSC3(C)CCC(=O)N23)s1 (stereo not given)	none (no result: AI-2 QS modul)
CC(=O)NC(c1ccccc1)c1cc([N+](=O)[O-])c2cccnc2c1O (stereo not given)	AI-2 QS modul -90
CCC1(c2ccccc2)NC(=O)N(CC(=O)NCc2ccncc2)C1=O (stereo not given)	none
O=C(Oc1oc(-c2ccco2)nc1C=Nc1ccccc1)c1ccoc1	HDAC3 inh 90
